Laboratory results reported in ChEMBL document CHEMBL4118061, “Design and synthesis of potent HIV-1 protease inhibitors with (S)-tetrahydrofuran-tertiary amine-acetamide as P2-ligand: Structure-activity studies and biological evaluation” (Eur J Med Chem, 2017).

Biological target: Protease (Human immunodeficiency virus 1, UniProt Q9YQ12)
Assay: Inhibition of HIV1 protease expressed in Escherichia coli using Arg-Glu (EDANS)-Ser-GlnAsn-Tyr-Pro-Ile-Val-Gln-Lys(DABCYL)-Arg as substrate preincubated for 20 to 30 mins followed by substrate addition measured for 10 mins by FRET method
How it was run: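 Wild-type HIV-1 protease, cloned and expressed in E. coli, then purified. Inhibitors were dissolved in DMSO and diluted. Reaction buffer: 0.1 M sodium acetate, 1 M NaCl, 1 mM EDTA, 1 mM DTT, 2% DMSO, 1 mg/mL BSA, pH 4.7. Enzyme and inhibitor were preincubated 20-30 min at room temperature, then substrate was added. FRET read-out was recorded for about 10 min.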

Chain of Protease (Q9YQ12 whole entry): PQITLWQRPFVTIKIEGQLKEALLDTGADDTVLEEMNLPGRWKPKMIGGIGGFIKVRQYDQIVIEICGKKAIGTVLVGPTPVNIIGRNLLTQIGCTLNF

IC50 [nM] | Structure (SMILES)
> 1000 | CC(C)CN(C[C@@H](O)[C@H](Cc1ccccc1)NC(=O)CN([C@H]1CCOC1)S(C)(=O)=O)S(=O)(=O)c1ccc(OC(F)(F)F)cc1
56.9 | CC(C)CN(C[C@@H](O)[C@H](Cc1ccccc1)NC(=O)CN(CC(=O)N(C)C)[C@H]1CCOC1)S(=O)(=O)c1ccc2c(c1)OCO2
17.7 | COCCN(CC(=O)N[C@@H](Cc1ccccc1)[C@H](O)CN(CC(C)C)S(=O)(=O)c1ccc([N+](=O)[O-])cc1)[C@H]1CCOC1
6 | COCCN(CC(=O)N[C@@H](Cc1ccccc1)[C@H](O)CN(CC(C)C)S(=O)(=O)c1ccc2c(c1)OCO2)[C@@H]1CCOC1
> 1000 | COc1ccc(S(=O)(=O)N(CC(C)C)C[C@@H](O)[C@H](Cc2ccccc2)NC(=O)CN(CC(=O)N(C)C)[C@H]2CCOC2)cc1OC
1.65 | CC(C)CN(C[C@@H](O)[C@H](Cc1ccccc1)NC(=O)CN[C@H]1CCOC1)S(=O)(=O)c1ccc2c(c1)OCO2
> 1000 | COc1ccc(S(=O)(=O)N(CC(C)C)C[C@@H](O)[C@H](Cc2ccccc2)NC(=O)CN(CC(=O)N2CCOCC2)[C@H]2CCOC2)cc1OC
270 | CC(C)CN(C[C@@H](O)[C@H](Cc1ccccc1)NC(=O)CN(CC(=O)N(C)C)[C@H]1CCOC1)S(=O)(=O)c1ccc([N+](=O)[O-])cc1
65 | CC(C)CN(C[C@@H](O)[C@H](Cc1ccccc1)NC(=O)CN(CC(=O)N(C)C)[C@H]1CCOC1)S(=O)(=O)c1ccc(CO)cc1
59.8 | CC(C)CN(C[C@@H](O)[C@H](Cc1ccccc1)NC(=O)CN([C@H]1CCOC1)S(C)(=O)=O)S(=O)(=O)c1ccc(N)cc1
22.7 | CC(C)CN(C[C@@H](O)[C@H](Cc1ccccc1)NC(=O)CN([C@H]1CCOC1)S(C)(=O)=O)S(=O)(=O)c1ccc(CO)cc1
910 | CC(C)CN(C[C@@H](O)[C@H](Cc1ccccc1)NC(=O)CN(CC(=O)N1CCOCC1)[C@H]1CCOC1)S(=O)(=O)c1ccc(OC(F)(F)F)cc1
110 | CC(C)CN(C[C@@H](O)[C@H](Cc1ccccc1)NC(=O)CN(CC(=O)N1CCOCC1)[C@H]1CCOC1)S(=O)(=O)c1ccc(CO)cc1
4.26 | COCCN(CC(=O)N[C@@H](Cc1ccccc1)[C@H](O)CN(CC(C)C)S(=O)(=O)c1ccc(CO)cc1)[C@H]1CCOC1
9.9 | COc1ccc(S(=O)(=O)N(CC(C)C)C[C@@H](O)[C@H](Cc2ccccc2)NC(=O)CN(CC(N)=O)[C@H]2CCOC2)cc1OC
22.8 | COCCN(CC(=O)N[C@@H](Cc1ccccc1)[C@H](O)CN(CC(C)C)S(=O)(=O)c1ccc(N)cc1)[C@@H]1CCOC1
27.2 | CC(C)CN(C[C@@H](O)[C@H](Cc1ccccc1)NC(=O)CN(CC(=O)N1CCOCC1)[C@H]1CCOC1)S(=O)(=O)c1ccc2c(c1)OCO2
53.4 | CC(C)CN(C[C@@H](O)[C@H](Cc1ccccc1)NC(=O)CN[C@@H]1CCOC1)S(=O)(=O)c1ccc2c(c1)OCO2
10.2 | CC(C)CN(C[C@@H](O)[C@H](Cc1ccccc1)NC(=O)CN[C@H]1CCOC1)S(=O)(=O)c1ccc(CO)cc1
57 | CC(C)CN(C[C@@H](O)[C@H](Cc1ccccc1)NC(=O)CN(CC(N)=O)[C@H]1CCOC1)S(=O)(=O)c1ccc(N)cc1
22.9 | CC(C)CN(C[C@@H](O)[C@H](Cc1ccccc1)NC(=O)CN([C@H]1CCOC1)S(C)(=O)=O)S(=O)(=O)c1ccc2c(c1)OCO2
> 1000 | COc1ccc(S(=O)(=O)N(CC(C)C)C[C@@H](O)[C@H](Cc2ccccc2)NC(=O)CN([C@H]2CCOC2)S(C)(=O)=O)cc1OC
0.35 | COCCN(CC(=O)N[C@@H](Cc1ccccc1)[C@H](O)CN(CC(C)C)S(=O)(=O)c1ccc(OC)cc1)[C@H]1CCOC1
290 | CC(C)CN(C[C@@H](O)[C@H](Cc1ccccc1)NC(=O)CN[C@H]1CCOC1)S(=O)(=O)c1ccc(OC(F)(F)F)cc1

IC50 [nM] | Structure (SMILES)
98.1 | CC(C)CN(C[C@@H](O)[C@H](Cc1ccccc1)NC(=O)CN(CC(=O)N1CCOCC1)[C@H]1CCOC1)S(=O)(=O)c1ccc([N+](=O)[O-])cc1
33.6 | CC(C)CN(C[C@@H](O)[C@H](Cc1ccccc1)NC(=O)CN(CC(N)=O)[C@H]1CCOC1)S(=O)(=O)c1ccc([N+](=O)[O-])cc1
6.85 | COCCN(CC(=O)N[C@@H](Cc1ccccc1)[C@H](O)CN(CC(C)C)S(=O)(=O)c1ccc(OC)cc1)[C@@H]1CCOC1
20.4 | COc1ccc(S(=O)(=O)N(CC(C)C)C[C@@H](O)[C@H](Cc2ccccc2)NC(=O)CN(CC(N)=O)[C@H]2CCOC2)cc1
2.23 | COc1ccc(S(=O)(=O)N(CC(C)C)C[C@@H](O)[C@H](Cc2ccccc2)NC(=O)CN[C@H]2CCOC2)cc1
4.11 | CC(C)CN(C[C@@H](O)[C@H](Cc1ccccc1)NC(=O)CN[C@H]1CCOC1)S(=O)(=O)c1ccc(N)cc1
16 | COc1ccc(S(=O)(=O)N(CC(C)C)C[C@@H](O)[C@H](Cc2ccccc2)NC(=O)CN[C@@H]2CCOC2)cc1
310 | COc1ccc(S(=O)(=O)N(CC(C)C)C[C@@H](O)[C@H](Cc2ccccc2)NC(=O)CN[C@H]2CCOC2)cc1OC
160 | CC(C)CN(C[C@@H](O)[C@H](Cc1ccccc1)NC(=O)CN(CC(=O)N1CCOCC1)[C@H]1CCOC1)S(=O)(=O)c1ccc(N)cc1
291 | CC(C)CN(C[C@@H](O)[C@H](Cc1ccccc1)NC(=O)CN([C@H]1CCOC1)S(C)(=O)=O)S(=O)(=O)c1ccc([N+](=O)[O-])cc1
0.77 | COCCN(CC(=O)N[C@@H](Cc1ccccc1)[C@H](O)CN(CC(C)C)S(=O)(=O)c1ccc2c(c1)OCO2)[C@H]1CCOC1
141 | CC(C)CN(C[C@@H](O)[C@H](Cc1ccccc1)NC(=O)CN[C@@H]1CCOC1)S(=O)(=O)c1ccc(N)cc1
68 | COCCN(CC(=O)N[C@@H](Cc1ccccc1)[C@H](O)CN(CC(C)C)S(=O)(=O)c1ccc(OC(F)(F)F)cc1)[C@H]1CCOC1
19.3 | CC(C)CN(C[C@@H](O)[C@H](Cc1ccccc1)NC(=O)CN(CC(N)=O)[C@H]1CCOC1)S(=O)(=O)c1ccc(CO)cc1
12.6 | COc1ccc(S(=O)(=O)N(CC(C)C)C[C@@H](O)[C@H](Cc2ccccc2)NC(=O)CN([C@H]2CCOC2)S(C)(=O)=O)cc1
38 | CC(C)CN(C[C@@H](O)[C@H](Cc1ccccc1)NC(=O)CN(CC(=O)N(C)C)[C@H]1CCOC1)S(=O)(=O)c1ccc(N)cc1
530 | CC(C)CN(C[C@@H](O)[C@H](Cc1ccccc1)NC(=O)CN(CC(N)=O)[C@H]1CCOC1)S(=O)(=O)c1ccc(OC(F)(F)F)cc1
190 | COCCN(CC(=O)N[C@@H](Cc1ccccc1)[C@H](O)CN(CC(C)C)S(=O)(=O)c1ccc(OC)c(OC)c1)[C@H]1CCOC1
44 | COc1ccc(S(=O)(=O)N(CC(C)C)C[C@@H](O)[C@H](Cc2ccccc2)NC(=O)CN(CC(=O)N2CCOCC2)[C@H]2CCOC2)cc1
46.3 | CC(C)CN(C[C@@H](O)[C@H](Cc1ccccc1)NC(=O)CN[C@H]1CCOC1)S(=O)(=O)c1ccc([N+](=O)[O-])cc1
> 1000 | CC(C)CN(C[C@@H](O)[C@H](Cc1ccccc1)NC(=O)CN(CC(=O)N(C)C)[C@H]1CCOC1)S(=O)(=O)c1ccc(OC(F)(F)F)cc1
0.88 | COCCN(CC(=O)N[C@@H](Cc1ccccc1)[C@H](O)CN(CC(C)C)S(=O)(=O)c1ccc(N)cc1)[C@H]1CCOC1
28.6 | COc1ccc(S(=O)(=O)N(CC(C)C)C[C@@H](O)[C@H](Cc2ccccc2)NC(=O)CN(CC(=O)N(C)C)[C@H]2CCOC2)cc1
> 1000 | CC(C)CN(C[C@@H](O)[C@H](Cc1ccccc1)NC(=O)CN(CC(N)=O)[C@H]1CCOC1)S(=O)(=O)c1ccc2c(c1)OCO2
